# Measurements taken from ChEMBL document CHEMBL2380270, “Radiosynthesis and first evaluation in mice of [(18)F]NS14490 for molecular imaging of α7 nicotinic acetylcholine receptors” (Bioorg Med Chem, 2013).
# Key:
# Stomach [1] = assay: Biodistribution in CD1 mouse stomach at 200 to 300 kBq, iv measured at 30 mins by gamma counting analysis; assay type: ADME, organism-based; conditions: in vivo, 0.5 h
# How it was run: (§1)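 Female CD-1 mice received 200–300 kBq [18F]radiotracer intravenously. Blood and urine were sampled under anaesthesia, then mice were killed by cervical dislocation at 5, 15, 30 or 60 min p.i. (n = 3; control at 60 min n = 7). Organs were removed and weighed, activity was gamma-counted, and uptake was expressed as % injected dose per g wet tissue.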
# Brain [2] = assay: Biodistribution in CD1 mouse brain at 200 to 300 kBq, iv measured at 5 mins by gamma counting analysis; assay type: ADME, organism-based; conditions: in vivo
# How it was run: (§2)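 Female CD-1 mice, 200–300 kBq radiotracer given iv, n = 3 per time point. Animals anaesthetised for blood and urine sampling, then killed by cervical dislocation at 5, 15, 30 or 60 min p.i. Organs removed, weighed and gamma-counted; uptake expressed as % injected dose per g wet tissue.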
# Urinary bladder [3] = assay: Biodistribution in CD1 mouse bladder at 200 to 300 kBq, iv measured at 30 mins by gamma counting analysis; assay type: ADME, organism-based; conditions: in vivo, 0.5 h; how it was run: as §2
# Stomach [4] = assay: Biodistribution in CD1 mouse stomach at 200 to 300 kBq, iv measured at 60 mins by gamma counting analysis; assay type: ADME, organism-based; conditions: in vivo, 1 h; how it was run: as §1
# Urinary bladder [5] = assay: Biodistribution in CD1 mouse bladder at 200 to 300 kBq, iv measured at 60 mins by gamma counting analysis in presence of SSR180711; assay type: ADME, organism-based; conditions: in vivo, 1 h
# How it was run: (§3)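 Blocking study in female CD-1 mice, n = 7 per blocker, with a matching control group. SSR180711 or NS6740 given at 10 mg kg⁻¹ ip in 0.9% saline 10 min before iv radiotracer (200–300 kBq). Organs taken at 60 min p.i., weighed and gamma-counted; uptake as % ID per g wet weight. Compared with control by two-tailed independent Student's t test.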
# [6] = Biodistribution in CD1 mouse urine at 200 to 300 kBq, iv measured at 5 mins by gamma counting analysis; assay type: ADME, organism-based; conditions: in vivo
# How it was run: (§4)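 Female CD-1 mice given 200–300 kBq tracer intravenously. Animals anaesthetised for blood and urine sampling, then killed by cervical dislocation at 5, 15, 30 or 60 min (n = 3 per time; n = 7 at 60 min). Organs removed and weighed, activity gamma-counted, expressed as % injected dose per g wet weight. Blocking arm: 10 mg/kg i.p. in 0.9% saline, 10 min before tracer; two-tailed unpaired t test versus control.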
# Mus musculus [7] = assay: Biodistribution in CD1 mouse thymus at 200 to 300 kBq, iv measured at 15 mins by gamma counting analysis; assay type: ADME, organism-based; conditions: in vivo, 0.25 h; how it was run: as §1
# Mus musculus [8] = assay: Biodistribution in CD1 mouse small intestine at 200 to 300 kBq, iv measured at 60 mins by gamma counting analysis in presence of SSR180711; assay type: ADME, organism-based; conditions: in vivo, 1 h
# How it was run: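 Blocking design in female CD-1 mice, n = 7 per group. The blocker was given at 10 mg kg^-1 i.p. in 0.9% saline 10 min before i.v. 200–300 kBq [18F]radiotracer. Mice were killed at 60 min p.i. and organs weighed and gamma-counted as % ID per g wet weight. Blocked groups were compared with controls by two-tailed independent Student's t test.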
# Mus musculus [9] = assay: Biodistribution in CD1 mouse thymus at 200 to 300 kBq, iv measured at 5 mins by gamma counting analysis; assay type: ADME, organism-based; conditions: in vivo; how it was run: as §4
# Femur = assay: Biodistribution in CD1 mouse femur at 200 to 300 kBq, iv measured at 60 mins by gamma counting analysis in presence of SSR180711; assay type: ADME, organism-based; conditions: in vivo, 1 h; how it was run: as §3
# Lung = assay: Biodistribution in CD1 mouse lung at 200 to 300 kBq, iv measured at 60 mins by gamma counting analysis; assay type: ADME, organism-based; conditions: in vivo, 1 h; how it was run: as §1
# Kidney = assay: Biodistribution in CD1 mouse kidney at 200 to 300 kBq, iv measured at 60 mins by gamma counting analysis in presence of SSR180711; assay type: ADME, organism-based; conditions: in vivo, 1 h; how it was run: as §3
# Liver [10] = assay: Biodistribution in CD1 mouse liver at 200 to 300 kBq, iv measured at 15 mins by gamma counting analysis; assay type: ADME, organism-based; conditions: in vivo, 0.25 h; how it was run: as §1
# Mus musculus [11] = assay: Biodistribution in CD1 mouse small intestine at 200 to 300 kBq, iv measured at 60 mins by gamma counting analysis; assay type: ADME, organism-based; conditions: in vivo, 1 h; how it was run: as §1
# Mus musculus [12] = assay: Biodistribution in CD1 mouse large intestine at 200 to 300 kBq, iv measured at 60 mins by gamma counting analysis; assay type: ADME, organism-based; conditions: in vivo, 1 h; how it was run: as §2
# Liver [13] = assay: Biodistribution in CD1 mouse liver at 200 to 300 kBq, iv measured at 5 mins by gamma counting analysis; assay type: ADME, organism-based; conditions: in vivo; how it was run: as §1
# Mus musculus [14] = assay: Biodistribution in CD1 mouse thymus at 200 to 300 kBq, iv measured at 30 mins by gamma counting analysis; assay type: ADME, organism-based; conditions: in vivo, 0.5 h; how it was run: as §1
# Brain [15] = assay: Biodistribution in CD1 mouse brain at 200 to 300 kBq, iv measured at 60 mins by gamma counting analysis in presence of SSR180711; assay type: ADME, organism-based; conditions: in vivo, 1 h; how it was run: as §3
# [16] = Biodistribution in CD1 mouse urine at 200 to 300 kBq, iv measured at 15 mins by gamma counting analysis; assay type: ADME, organism-based; conditions: in vivo, 0.25 h; how it was run: as §4
# Pancreas [17] = assay: Biodistribution in CD1 mouse pancreas at 200 to 300 kBq, iv measured at 5 mins by gamma counting analysis; assay type: ADME, organism-based; conditions: in vivo; how it was run: as §1
# Spleen = assay: Biodistribution in CD1 mouse spleen at 200 to 300 kBq, iv measured at 30 mins by gamma counting analysis; assay type: ADME, organism-based; conditions: in vivo, 0.5 h; how it was run: as §1
# Heart = assay: Biodistribution in CD1 mouse heart at 200 to 300 kBq, iv measured at 60 mins by gamma counting analysis in presence of SSR180711; assay type: ADME, organism-based; conditions: in vivo, 1 h; how it was run: as §3
# Brain [18] = assay: Biodistribution in CD1 mouse brain at 200 to 300 kBq, iv measured at 15 mins by gamma counting analysis; assay type: ADME, organism-based; conditions: in vivo, 0.25 h; how it was run: as §2
# Blood = assay: Biodistribution in CD1 mouse blood at 200 to 300 kBq, iv measured at 15 mins by gamma counting analysis; assay type: ADME, organism-based; conditions: in vivo, 0.25 h; how it was run: as §2
# Mus musculus [19] = assay: Biodistribution in CD1 mouse thymus at 200 to 300 kBq, iv measured at 60 mins by gamma counting analysis in presence of SSR180711; assay type: ADME, organism-based; conditions: in vivo, 1 h; how it was run: as §4
# Muscle tissue = assay: Biodistribution in CD1 mouse muscle at 200 to 300 kBq, iv measured at 60 mins by gamma counting analysis; assay type: ADME, organism-based; conditions: in vivo, 1 h; how it was run: as §1
# Mus musculus [20] = assay: Biodistribution in CD1 mouse adrenal at 200 to 300 kBq, iv measured at 5 mins by gamma counting analysis; assay type: ADME, organism-based, Adrenal gland; conditions: in vivo; how it was run: as §2
# Liver [21] = assay: Biodistribution in CD1 mouse liver at 200 to 300 kBq, iv measured at 60 mins by gamma counting analysis; assay type: ADME, organism-based; conditions: in vivo, 1 h; how it was run: as §1
# Mus musculus [22] = assay: Biodistribution in CD1 mouse adrenal at 200 to 300 kBq, iv measured at 30 mins by gamma counting analysis; assay type: ADME, organism-based, Adrenal gland; conditions: in vivo, 0.5 h; how it was run: as §2
# Zone of skin = assay: Biodistribution in CD1 mouse skin at 200 to 300 kBq, iv measured at 30 mins by gamma counting analysis; assay type: ADME, organism-based; conditions: in vivo, 0.5 h; how it was run: as §1
# Urinary bladder [23] = assay: Biodistribution in CD1 mouse bladder at 200 to 300 kBq, iv measured at 15 mins by gamma counting analysis; assay type: ADME, organism-based; conditions: in vivo, 0.25 h; how it was run: as §2
# Pancreas [24] = assay: Biodistribution in CD1 mouse pancreas at 200 to 300 kBq, iv measured at 15 mins by gamma counting analysis; assay type: ADME, organism-based; conditions: in vivo, 0.25 h; how it was run: as §1
structure (smiles),measurement,setting,value
O=C(Oc1ccc(Br)cc1)N1CCN2CCC1CC2 [SSR180711],Drug uptake,Stomach [1],7.29 % ID/g
same,Drug uptake,Brain [2],0.16 % ID/g
same,Drug uptake,Urinary bladder [3],2.08 % ID/g
same,Drug uptake,Stomach [4],8.13 % ID/g
same,Drug uptake,Urinary bladder [5],1.47 % ID/g
same,Drug uptake,[6],23.9 % ID/g
same,Drug uptake,Mus musculus [7],2.98 % ID/g
same,Drug uptake,Mus musculus [8],15.9 % ID/g
same,Drug uptake,Mus musculus [9],1.95 % ID/g
same,Drug uptake,Femur,1.43 % ID/g
same,Drug uptake,Lung,4.88 % ID/g
same,Drug uptake,Kidney,10.5 % ID/g
same,Drug uptake,Liver [10],9.39 % ID/g
same,Drug uptake,Mus musculus [11],16.1 % ID/g
same,Drug uptake,Mus musculus [12],5.02 % ID/g
same,Drug uptake,Liver [13],6.29 % ID/g
same,Drug uptake,Mus musculus [14],2.6 % ID/g
same,Drug uptake,Brain [15],0.15 % ID/g
same,Drug uptake,[16],122 % ID/g
same,Drug uptake,Pancreas [17],5.16 % ID/g
same,Drug uptake,Spleen,7.5 % ID/g
same,Drug uptake,Heart,1.81 % ID/g
same,Drug uptake,Brain [18],0.24 % ID/g
same,Drug uptake,Blood,1.25 % ID/g
same,Drug uptake,Mus musculus [19],2.47 % ID/g
same,Drug uptake,Muscle tissue,1 % ID/g
same,Drug uptake,Mus musculus [20],5.78 % ID/g
same,Drug uptake,Liver [21],7.79 % ID/g
same,Drug uptake,Mus musculus [22],4.61 % ID/g
same,Drug uptake,Zone of skin,1.23 % ID/g
same,Drug uptake,Urinary bladder [23],2.19 % ID/g
same,Drug uptake,Pancreas [24],5.48 % ID/g
